In ChEMBL document CHEMBL1133703, “Inhibitors of topoisomerase II based on the benzodiimidazole and dipyrroloimidazobenzimidazole ring systems: controlling DT-diaphorase reductive inactivation with steric bulk” (2000):

Legend:
Type in all cases: functional
Details in all cases: Homo sapiens
[1] = system: CNS carcinoma cell; test: Lethal concentration was determined against CNS cancer cell line
How it was run: (§1)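 NCI 60-cell-line in vitro screen run at the National Cancer Institute on a submitted sample of about 5 mg. The screen yields mean graph data: LC50 (50% lethal concentration), GI50 and TGI. The LC50 values reported are averages over the cell lines of each cancer type.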

[2] = system: Panel leukemia (Carcinoma cell lines); test: Lethal concentration was determined against Leukemia cell line; how it was run: as §1
[3] = system: Melanoma cell; test: Lethal concentration was determined against Melanoma cell line; how it was run: as §1
[4] = system: Ovarian carcinoma cell; test: Lethal concentration was determined against Ovarian cancer cell line; how it was run: as §1
[5] = system: Renal cancer cell line; test: Lethal concentration was determined against Renal cancer cell line; how it was run: as §1
[6] = system: Colon carcinoma cell; test: Lethal concentration was determined against Colon cancer cell line; how it was run: as §1
[7] = system: NSCLC; test: Lethal concentration was determined against NSC lung cancer cell line; how it was run: as §1

Row | SMILES | LC50 [1] | LC50 (50% lethal concentration) [2] | LC50 (50% lethal concentration) [3] | LC50 (50% lethal concentration) [4] | LC50 (50% lethal concentration) [5] | LC50 [6] | LC50 [7]
1 | CC(=O)NC1=C(C)C(=O)c2c(nc3n2CCC3OC(C)=O)C1=O (centres undefined) | 25.1 µM | 100 µM | 12.6 µM | 15.8 µM | 15.8 µM | 31.6 µM | 20 µM
2 | Cn1c(CCl)nc2c1C(=O)c1c(nc(CCl)n1C)C2=O | 5.01 µM | 4.37 µM | 5.01 µM | 10 µM | 6.31 µM | – | 4.47 µM
3 | CC(=O)OC1CCn2c1nc1c2C(=O)c2c(nc3n2CCC3OC(C)=O)C1=O (centres undefined) | 3.16 µM | 2.51 µM | 2.57 µM | 3.98 µM | 6.31 µM | 3.8 µM | 3.98 µM
4 | Cc1nc2c(n1C)C(=O)c1c(nc(CCl)n1C)C2=O | 15.8 µM | 12.9 µM | 5.89 µM | 25.1 µM | 15.8 µM | 6.31 µM | 12.3 µM
5 | O=C1c2nc3n(c2C(=O)c2c1nc1n2CCC1)CCC3 | 63.1 µM | 100 µM | 15.8 µM | 50.1 µM | 79.4 µM | 50.1 µM | 39.8 µM
